Measured values from ChEMBL document CHEMBL4387755 (Bioorg Med Chem, 2019).

How the values were obtained:
Assay type in all cases: functional, cell-based
[1] = target: T1, Melatonin receptor type 1A (Homo sapiens, UniProt P48039); assay: Agonist activity at MT1 receptor (unknown origin) expressed in HEK293 cells at 0.5 mM by Fluo-8 dye-based calcium assay relative to control
How it was run: (§1)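 HEK293 cells grown at 37 °C, 5% CO2 in DMEM with 10% FBS and G418 (400 μg/mL). Seeded at 4 × 10⁴/well on Matrigel-coated plates and grown 24 h. Loaded with Fluo-8 calcium dye for 1 h. Compounds were dissolved in DMSO and diluted in HBSS, then added automatically. Fluorescence was read at room temperature (ex 485 nm, em 525 nm, cut-off 515 nm). Agonistic rate was measured at 0.5 mM.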

[2] = target: T2, Melatonin receptor type 1B (Homo sapiens) (UniProt P49286); assay: Agonist activity at MT2 receptor (unknown origin) expressed in HEK293 cells at 0.5 mM by Fluo-8 dye-based calcium assay relative to control; how it was run: as §1
T2 sequence (whole entry): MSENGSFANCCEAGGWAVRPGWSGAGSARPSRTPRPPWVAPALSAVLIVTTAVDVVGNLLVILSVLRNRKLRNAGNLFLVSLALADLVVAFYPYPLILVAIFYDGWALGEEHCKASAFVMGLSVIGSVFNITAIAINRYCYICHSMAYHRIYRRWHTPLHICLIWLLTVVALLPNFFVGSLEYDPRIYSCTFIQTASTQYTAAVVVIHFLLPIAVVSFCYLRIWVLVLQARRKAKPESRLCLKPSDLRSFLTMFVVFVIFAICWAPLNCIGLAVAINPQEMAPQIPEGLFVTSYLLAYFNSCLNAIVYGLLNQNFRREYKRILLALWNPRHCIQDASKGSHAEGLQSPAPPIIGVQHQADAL

[3] = target: T1, Melatonin receptor type 1A; assay: Agonist activity at MT1 receptor (unknown origin) expressed in HEK293 cells by Fluo-8 dye-based calcium assay
[4] = target: T3, Melatonin receptor type 1B (Homo sapiens, UniProt P49286); assay: Agonist activity at MT2 receptor (unknown origin) expressed in HEK293 cells by Fluo-8 dye-based calcium assay
T3 sequence (P49286 whole entry): T2 sequence (whole entry)

T1 sequence (P48039 whole entry): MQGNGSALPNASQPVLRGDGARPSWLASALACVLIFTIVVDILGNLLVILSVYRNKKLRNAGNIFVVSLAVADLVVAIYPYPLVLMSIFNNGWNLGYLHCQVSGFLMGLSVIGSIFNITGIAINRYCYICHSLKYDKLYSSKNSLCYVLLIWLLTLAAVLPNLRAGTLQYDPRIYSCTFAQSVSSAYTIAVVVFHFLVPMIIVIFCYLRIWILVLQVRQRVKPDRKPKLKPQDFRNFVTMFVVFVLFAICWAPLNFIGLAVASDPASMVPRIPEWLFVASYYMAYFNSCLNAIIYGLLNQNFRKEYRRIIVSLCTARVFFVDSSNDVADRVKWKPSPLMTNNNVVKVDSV

Compound	Activity [1]	Activity [2]	EC50 [3]	EC50 [4]
OC[C@H]1O[C@@H](Oc2ccc(Sc3ccc(O)cc3)cc2)[C@H](O)[C@@H](O)[C@@H]1O	-2.3%	-2.2%	–	–
CC(=O)OC[C@H]1O[C@@H](Oc2ccc(Sc3ccc(O[C@@H]4O[C@H](COC(C)=O)[C@@H](OC(C)=O)[C@H](OC(C)=O)[C@H]4OC(C)=O)cc3)cc2)[C@H](OC(C)=O)[C@@H](OC(C)=O)[C@@H]1OC(C)=O	-0.4%	-3.6%	–	–
CCOCc1cc(Cc2ccc(O)cc2)ccc1O	37%	117%	–	–
CCOCc1ccc(O)c(Cc2ccc(O)c(COCC)c2)c1	-11.2%	5.3%	–	–
Oc1ccc(Oc2ccc(O)cc2)cc1	45.9%	67.1%	–	–
Oc1ccc(Cc2ccc(O)cc2)cc1	80.3%	103%	237 µM	244 µM
Oc1ccc(Sc2ccc(O)cc2)cc1	44.6%	94.1%	–	–
CCOCc1ccc(O)c(Cc2ccc(O)c(Cc3ccc(O)cc3)c2)c1	-5.7%	-10.4%	–	–
Oc1ccc(COc2ccc(Cc3ccc(O)cc3)cc2)cc1	-5.6%	15.3%	–	–
Oc1ccc(Cc2ccc(O)c(Cc3ccc(O)cc3)c2)cc1	46.5%	134%	–	–
CCOCc1cc(Cc2ccc(O)cc2)c(O)c(Cc2ccc(O)c(Cc3ccc(O)cc3)c2)c1	-5.3%	29.5%	–	–
Oc1ccc(Cc2cc(Sc3ccc(O)cc3)ccc2O)cc1	31.3%	48.4%	–	–
Oc1ccc(Cc2ccc(O)c(Cc3ccccc3)c2)cc1	-8.6%	-6.6%	–	–
Oc1ccc(Cc2ccc(O)c(Cc3ccccc3Cc3ccccc3)c2)cc1	-2.3%	-6.7%	–	–
Oc1ccc(Cc2cc(Oc3ccc(O)cc3)ccc2O)cc1	37.1%	51.2%	–	–
CCOCc1ccc(O)c(Cc2ccc(O)cc2)c1	3.3%	38.3%	–	–
CN(c1ccc(O)cc1)c1ccc(O)cc1	-9.5%	44.7%	–	–
Oc1ccc(COCc2ccc(O)c(Cc3ccc(O)cc3)c2)cc1	25.1%	59.4%	–	–
CC(=O)OC[C@H]1O[C@@H](Oc2ccc(Sc3ccc(O)cc3)cc2)[C@H](OC(C)=O)[C@@H](OC(C)=O)[C@@H]1OC(C)=O	0.3%	8.5%	–	–
